The values below come from ChEMBL document CHEMBL1221368, “Identification of small molecule compounds with higher binding affinity to guanine deaminase (cypin) than guanine” (Bioorg Med Chem, 2010).

Substrate in this data set: Nc1nc2[nH]cnc2c(=O)[nH]1
Briefly: Activity at GDA by colorimetric assay. In short, it runs like this:
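Purified rabbit liver guanine deaminase, 8 × 10^-3 U, incubated with guanine at 2, 5, 7, 10, 12, 15, 17 and 20 µM plus inhibitor at 8 or 20 µM. Run in TBS (25 mM Tris-HCl, 137 mM NaCl, 2.7 mM KCl) at pH 7.4 and 25 °C. Guanine hydrolysis followed as OD change at 245 nm. Kinetic constants taken from Lineweaver–Burk plots (1/V vs 1/S).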

B1: Guanine deaminase (Homo sapiens), Q9Y2T3 (protein)
chain: MCAAQMPPLAHIFRGTFVHSTWTCPMEVLRDHLLGVSDSGKIVFLEEASQQEKLAKEWCFKPCEIRELSHHEFFMPGLVDTHIHASQYSFAGSSIDLPLLEWLTKYTFPAEHRFQNIDFAEEVYTRVVRRTLKNGTTTACYFATIHTDSSLLLADITDKFGQRAFVGKVCMDLNDTFPEYKETTEESIKETERFVSEMLQKNYSRVKPIVTPRFSLSCSETLMGELGNIAKTRDLHIQSHISENRDEVEAVKNLYPSYKNYTSVYDKNNLLTNKTVMAHGCYLSAEELNVFHERGASIAHCPNSNLSLSSGFLNVLEVLKHEVKIGLGTDVAGGYSYSMLDAIRRAVMVSNILLINKVNEKSLTLKEVFRLATLGGSQALGLDGEIGNFEVGKEFDAILINPKASDSPIDLFYGDFFGDISEAVIQKFLYLGDDRNIEEVYVGGKQVVPFSSSV
The Km is the substrate concentration at which the rate is half of its maximum. Turning to B1, the Km was determined as 11.2 µM.
